Measurements taken from publication PMC11253529 (iScience, 2024).
Read-outs that look alike come from different tables or passages of the source.

What was measured:
C. albicans FH2173 = settings: MHII medium; previously determined values; ref Krämer et al.[35]; cited from earlier work
[1] = tested on: S. aureus (MRSA) ATCC33592; settings: MHII medium; previously determined values; ref Krämer et al.[35]; cited from earlier work
E. coli ATCC35218 = settings: previously determined values, ref Krämer et al.[35], cited from earlier work
A. flavus ATCC9170 = settings: MHII medium; previously determined values; ref Krämer et al.[35]; cited from earlier work
pea aphids = settings: feeding assay; cited from earlier work
M. smegmatis ATCC607 = settings: MHII medium; previously determined values; ref Krämer et al.[35]; cited from earlier work
P. aeruginosa ATCC27853 = settings: MHII medium, previously determined values, ref Krämer et al.[35], cited from earlier work
intracellular Ca^2+ = experiment: Intracellular Ca2+ induction assay; format: cell-based, human; settings: 2.5 μg/mL; Fluo-8 pre-treated HEK293T cells; fluorescence imaging; n = 3
Summary of the method: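 HEK293T cells (2 × 10^4/well, poly-D-lysine plates) were cultured 24 h at 37°C, then loaded with 4 μM Fluo-8-AM in HBSS for 1 h at 37°C and switched to HBSS. After peptide addition, confocal high-content images were taken every second for 20 s. Cells above a fluorescence threshold set from pre-treatment cells were counted against untreated cells. The positive control was 5 μM ionomycin.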

Row | Substance | MIC, C. albicans FH2173 (C. albicans FH2173) [µM] | MIC, S. aureus (MRSA) ATCC33592 [1] [µM] | MIC, E. coli ATCC35218, MHC medium (in brackets) (E. coli ATCC35218) | MIC, A. flavus ATCC9170 (A. flavus ATCC9170) [µM] | Insecticidal activity in aphid feeding assays (pea aphids) | MIC, M. smegmatis ATCC607 (M. smegmatis ATCC607) [µM] | MIC, P. aeruginosa ATCC27853 (P. aeruginosa ATCC27853) [µM] | MIC, P. aeruginosa ATCC27853 (P. aeruginosa ATCC27853; listed as checacin 1) | MIC, E. coli ATCC35218, MHII medium (E. coli ATCC35218) | Induction of intracellular Ca^2+ levels (intracellular Ca^2+)
1 | FFGAIAKLAMKFLPAIYKQIQKKRK-Amidation [Checacin 1] | 6.25 | 1.56 | 1.6 µM | 50 | insecticidal activity in aphid feeding assays, but only after 72 h | 25 | 12.5 | inhibited to various degrees | – | –
2 | FFGAIAKLAMKFLPAIYKQIQ [Checacin 1^1−21] | >50 | 12.5 | >50 (>50) μM | >50 | – | >50 | >50 | – | >50 (>50) μM | –
3 | FLPAIYKQIQKKRK-Amidation [Checacin 1^12−25] | >50 | >50 | >50 (>50) μM | >50 | – | >50 | >50 | – | >50 (>50) μM | the only exceptions
4 | FFGAIAKLAMK [Checacin 1^1−11] | >50 | >50 | >50 (>50) μM | >50 | – | >50 | >50 | – | >50 (>50) μM | the only exceptions
